Source: PubChem BioAssay
This is a sample that favours compounds with a hit; in the whole collection about 1.5% have one here.
S100A4 inh HTS: inhibitors of S100A4-myosin IIA peptide binding, primary screen, biochemical, fluorescence polarization, TAMRA-MyoIIA peptide. Protein S100-A4 (Homo sapiens), P26447. inhibition, % at 10.7 µM. 360,000 compounds, 0.14% hits;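 active = mean inhibition of at least 70% across replicates, with every replicate also reaching that level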
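Material: S100A4 monomer protein | Medium: HEPES pH 7.2 with CaCl2, KCl, NaCl, DTT, Triton | Reagent: Labelled myosin peptide probe, 5 nM | Doses: One dose per compound | Times: 5 min incubation before reading | Benchmarks: Neutral control DMSO, positive control TFP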
MLL AF4-AF9 inh: inhibitors of AF4 peptide binding to AF9, primary screen, biochemical, AlphaScreen, biotin-AF4 peptide, FLAG-AF9, single point; Protein AF-9 (Homo sapiens), P42568; inhibition, % at 10 µM; 350,000 compounds, 0.47% hits; AID 651704, 2012;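 active = every replicate reaching a set inhibition limit, whatever the replicate mean, cut at about 25% in these data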;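 note: 0% = plate neutral control median and 100% = total signal loss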
RAD52 inh: RAD52 DNA annealing inhibitors, primary screen, biochemical, FRET, single point, set 2; 360,000 compounds, 0.46% hits; recombinant RAD52 DNA annealing, FRET fluorescence; AID 651710, 2012; DNA repair protein RAD52 homolog (Homo sapiens), P43351; inhibition, % at 18.7 µM;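 active = every replicate showing at least 50% inhibition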
RAD54 inh: inhibitors of human RAD54 branch migration, primary screen, biochemical, fluorescence, single point. RAD54 Holliday junction branch migration, FAM/BHQ fluorescence. 360,000 compounds, 0.14% hits. inhibition, % at 10.4 µM. DNA repair and recombination protein RAD54-like (Homo sapiens), Q92698. AID 602329, 2012;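 active = mean normalized replicate activity at least 40 and at least half of replicates scoring 40 or more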;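 note: 0% = median of neutral control wells and 100% = median of positive control wells; inhibitors cause a drop in the FAM fluorescence signal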
Target sequence (Q92698 whole entry, looked up): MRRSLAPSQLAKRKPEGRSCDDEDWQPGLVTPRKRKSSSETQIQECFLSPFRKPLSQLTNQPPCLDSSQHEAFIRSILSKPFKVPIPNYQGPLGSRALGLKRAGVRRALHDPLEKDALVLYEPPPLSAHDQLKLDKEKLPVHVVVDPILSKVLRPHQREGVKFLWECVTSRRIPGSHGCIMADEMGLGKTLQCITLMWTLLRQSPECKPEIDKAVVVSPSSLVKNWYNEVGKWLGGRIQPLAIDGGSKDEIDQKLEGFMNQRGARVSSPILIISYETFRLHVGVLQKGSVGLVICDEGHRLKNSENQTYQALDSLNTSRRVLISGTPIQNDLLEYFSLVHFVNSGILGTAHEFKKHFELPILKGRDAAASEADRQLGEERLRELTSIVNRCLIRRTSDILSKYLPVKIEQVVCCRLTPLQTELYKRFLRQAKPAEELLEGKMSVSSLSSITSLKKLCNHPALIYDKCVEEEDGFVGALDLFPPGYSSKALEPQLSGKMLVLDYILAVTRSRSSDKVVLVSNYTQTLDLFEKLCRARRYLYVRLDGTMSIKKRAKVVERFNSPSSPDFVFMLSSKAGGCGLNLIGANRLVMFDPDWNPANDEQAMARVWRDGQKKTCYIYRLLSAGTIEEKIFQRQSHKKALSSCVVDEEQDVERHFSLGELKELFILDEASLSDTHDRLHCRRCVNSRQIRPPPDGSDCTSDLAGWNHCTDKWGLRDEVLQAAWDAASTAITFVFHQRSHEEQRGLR
* = called active by the depositor; . = not tested or not shown.

SMILES | S100A4 inh HTS | MLL AF4-AF9 inh | RAD52 inh | RAD54 inh
C[C@@H]1CN([C@@H](C)CO)C(=O)Cc2cc(NS(=O)(=O)c3ccccc3)ccc2O[C@@H]1CN(C)Cc1ccc(Cl)c(Cl)c1 | -5.7 | -1.1 | -15.1 | 1.1
C[C@H]1CN([C@@H](C)CO)C(=O)c2cc(NC(=O)C3CCCCC3)ccc2O[C@H]1CN(C)C(=O)NC1CCCCC1 | -26.4 | -9.9 | -1.5 | -0.3
COc1ccc(CN(C)C[C@H]2OCCCC[C@@H](C)Oc3ccc(NS(=O)(=O)c4ccc(OC)cc4)cc3C(=O)N([C@H](C)CO)C[C@@H]2C)cc1 | . | . | . | -16.6
C[C@@H]1CCCCO[C@@H](CN(C)Cc2ccc(C(F)(F)F)cc2)[C@H](C)CN([C@H](C)CO)C(=O)c2cc(N(C)C)ccc2O1 | 10.5 | 40.1* | -4.5 | -2.6
COc1ccc(S(=O)(=O)Nc2ccc3c(c2)C(=O)N([C@@H](C)CO)C[C@@H](C)[C@H](CN(C)Cc2ccc(C(=O)Nc4ccccc4N)cc2)OCCCC[C@@H](C)O3)cc1 | -5.0 | -0.4 | 55.3* | -2.5
Cc1ccc(S(=O)(=O)Nc2ccc3c(c2)CC(=O)N([C@H](C)CO)C[C@H](C)[C@H](CN(C)Cc2ccc(Oc4ccccc4)cc2)O3)cc1 | 5.6 | -10.5 | -8.1 | -8.3
COc1ccc(CN(C)C[C@@H]2Oc3ccc(NC(=O)Cc4ccccc4)cc3CC(=O)N([C@H](C)CO)C[C@@H]2C)cc1 | -5.5 | -6.5 | 3.4 | 1.4
COc1ccc(CN(C)C[C@@H]2OCCCC[C@@H](C)Oc3ccc(NS(=O)(=O)c4ccc(Cl)cc4)cc3C(=O)N([C@H](C)CO)C[C@H]2C)cc1 | 4.3 | 9.2 | 33.0 | 0.1
COc1ccc(CN(C)C[C@@H]2OCCCC[C@@H](C)Oc3ccc(NS(=O)(=O)c4ccc(Cl)cc4)cc3C(=O)N([C@@H](C)CO)C[C@@H]2C)cc1 | -27.2 | 1.1 | 55.6* | -8.8
COc1ccc2c3c(n(C)c2c1)[C@@H](CO)N(C(=O)Nc1ccc(F)cc1)CC31CN(Cc2cccnc2)C1 | 9.1 | 26.9* | -21.3 | .
COc1ccc2c3c(n(C)c2c1)[C@@H](CO)N(C(=O)Nc1ccc(F)cc1)CC31CCN(Cc2cccnc2)CC1 | . | 38.6* | . | .
C[C@@H]1CCCCO[C@@H](CN(C)Cc2ccc(C(F)(F)F)cc2)[C@@H](C)CN([C@@H](C)CO)C(=O)c2cc(N(C)C)ccc2O1 | -4.2 | 20.8 | -3.0 | -7.0
O=C(C1CC1)N1CC(=O)N2[C@H](C1)[C@@H](c1ccc(-c3ccccc3F)cc1)[C@@H]2CO | 5.1 | -0.8 | 3.3 | .
C[C@@H]1CCCCO[C@@H](CN(C)Cc2ccc(C(F)(F)F)cc2)[C@H](C)CN([C@@H](C)CO)C(=O)c2cc(N(C)C)ccc2O1 | 5.9 | 32.3* | -9.1 | -4.3
COc1ccc(CN(C)C[C@@H]2Oc3ccc(NS(=O)(=O)c4ccccc4)cc3CC(=O)N([C@H](C)CO)C[C@H]2C)cc1 | 134.5* | 0.4 | 15.9 | -12.5
Cc1ccc(S(=O)(=O)Nc2ccc3c(c2)CC(=O)N([C@@H](C)CO)C[C@@H](C)[C@H](CN(C)Cc2ccc(-c4ccccc4)cc2)O3)cc1 | -3.5 | 2.7 | 83.2* | 1.1
O=C([C@@H]1[C@@H](CO)[C@@H]2Cn3c(ccc(-c4ccncc4)c3=O)[C@@H]2N1Cc1cocn1)N1CCCCC1 | 9.5 | -4.2 | -12.7 | 6.2
COc1ccc(CN(C)C[C@@H]2OCCCC[C@H](C)Oc3ccc(NS(=O)(=O)c4ccc(F)cc4)cc3C(=O)N([C@H](C)CO)C[C@@H]2C)cc1 | 4.5 | 13.2 | 52.8* | -1.9
COc1ccc2c3c(n(C)c2c1)[C@H](CO)N(C(=O)Nc1ccc(F)cc1)CC31CCN(Cc2cccnc2)CC1 | . | 18.8 | . | .
COc1ccc(CN(C)C[C@@H]2Oc3ccc(NC(=O)Cc4ccccc4)cc3CC(=O)N([C@@H](C)CO)C[C@H]2C)cc1 | 83.6* | -1.5 | 4.4 | .
COc1ccc(CN(C)C[C@H]2OCCCC[C@@H](C)Oc3ccc(NS(=O)(=O)c4ccc(Cl)cc4)cc3C(=O)N([C@@H](C)CO)C[C@@H]2C)cc1 | -3.9 | 1.1 | 50.6* | -3.9
COc1cccc(C(=O)Nc2ccc3c(c2)C(=O)N(C)[C@@H]2CC[C@@H](CC(=O)NCC(F)(F)F)O[C@H]2CO3)c1 | 2.8 | -1.9 | -0.5 | -2.6
